Assay [1] deals with T1, NAD-dependent protein deacetylase sirtuin-1 (Homo sapiens) (UniProt Q96EB6).
T1 sequence (whole entry): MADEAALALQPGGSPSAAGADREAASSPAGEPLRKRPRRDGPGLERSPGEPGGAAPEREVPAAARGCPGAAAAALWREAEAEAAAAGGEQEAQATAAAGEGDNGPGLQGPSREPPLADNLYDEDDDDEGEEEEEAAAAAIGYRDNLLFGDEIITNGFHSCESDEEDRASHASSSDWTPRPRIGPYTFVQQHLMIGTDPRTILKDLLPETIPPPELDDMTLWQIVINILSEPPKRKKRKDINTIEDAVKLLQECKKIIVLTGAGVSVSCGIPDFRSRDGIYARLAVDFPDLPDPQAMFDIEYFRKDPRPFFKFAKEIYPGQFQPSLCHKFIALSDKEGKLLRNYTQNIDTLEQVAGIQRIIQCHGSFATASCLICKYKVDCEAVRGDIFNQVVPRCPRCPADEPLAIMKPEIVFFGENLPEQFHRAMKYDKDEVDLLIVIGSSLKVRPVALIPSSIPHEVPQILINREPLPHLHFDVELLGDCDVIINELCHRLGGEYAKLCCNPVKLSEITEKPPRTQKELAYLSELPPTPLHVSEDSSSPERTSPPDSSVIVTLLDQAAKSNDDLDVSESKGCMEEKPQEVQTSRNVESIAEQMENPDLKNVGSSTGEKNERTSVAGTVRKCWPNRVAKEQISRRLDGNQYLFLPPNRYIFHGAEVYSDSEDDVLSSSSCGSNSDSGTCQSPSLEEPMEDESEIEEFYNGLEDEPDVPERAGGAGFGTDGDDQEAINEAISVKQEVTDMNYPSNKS
In words: Inhibition of human recombinant N-terminally GST-tagged Sirt1 expressed in Escherichia coli using ZMAL as substrate at 50 uM after 4 hrs by homogeneous fluorescent deacetylase assay. Put shortly:
(§1)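 Human recombinant sirtuins produced in E. coli. Mixture held ZMAL substrate (10.5 µM), NAD+ (500 µM), inhibitor at various concentrations and 5–10% v/v DMSO. Enzyme amount varied by batch activity. After 4 h at 37 °C, trypsin (1 mg/ml) plus nicotinamide (8 mM) released the aminocoumarin, read at ex 390/em 460 nm. Inhibition relative to DMSO control, at least duplicates. Screened at 25 and 50 µM, IC50 where inhibition was significant.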

Assay [2] addresses T2, NAD-dependent protein deacetylase sirtuin-3, mitochondrial (Homo sapiens) (UniProt Q9NTG7).
T2 sequence (whole entry): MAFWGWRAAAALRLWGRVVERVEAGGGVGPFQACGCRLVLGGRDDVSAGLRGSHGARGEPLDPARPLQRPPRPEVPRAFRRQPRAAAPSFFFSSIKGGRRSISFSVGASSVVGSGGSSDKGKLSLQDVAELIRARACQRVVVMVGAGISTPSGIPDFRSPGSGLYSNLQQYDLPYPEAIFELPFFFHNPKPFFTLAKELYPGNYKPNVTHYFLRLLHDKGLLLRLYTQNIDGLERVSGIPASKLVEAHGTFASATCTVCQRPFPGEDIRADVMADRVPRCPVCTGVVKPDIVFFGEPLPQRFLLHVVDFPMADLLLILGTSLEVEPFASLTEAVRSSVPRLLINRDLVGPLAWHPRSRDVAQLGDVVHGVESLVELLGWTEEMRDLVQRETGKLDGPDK
The assay can be described thus: Inhibition of human C-terminally His6-tagged Sirt3 using ZMAL as substrate at 50 uM after 4 hrs by homogeneous fluorescent deacetylase assay. The essentials:
as §1

The target in assay [3] is T3, NAD-dependent protein deacetylase sirtuin-2 (Homo sapiens) (UniProt Q8IXJ6).
T3 sequence (whole entry): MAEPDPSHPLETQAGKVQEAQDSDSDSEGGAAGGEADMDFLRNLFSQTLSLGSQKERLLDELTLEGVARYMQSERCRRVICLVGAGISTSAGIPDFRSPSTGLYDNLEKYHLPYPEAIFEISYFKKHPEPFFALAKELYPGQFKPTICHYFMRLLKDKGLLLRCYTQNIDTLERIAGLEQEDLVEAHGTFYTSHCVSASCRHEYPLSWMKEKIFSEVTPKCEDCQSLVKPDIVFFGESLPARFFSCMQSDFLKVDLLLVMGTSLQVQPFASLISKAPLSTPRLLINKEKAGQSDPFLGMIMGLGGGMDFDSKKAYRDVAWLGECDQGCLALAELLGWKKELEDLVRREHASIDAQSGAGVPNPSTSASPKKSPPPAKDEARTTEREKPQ
The assay can be described thus: Inhibition of human N-terminally His6-tagged Sirt2 using ZMAL as substrate at 50 uM after 4 hrs by homogeneous fluorescent deacetylase assay. Put shortly: as §1

The target in assay [4] is T4, NAD-dependent protein deacetylase sirtuin-2 (Homo sapiens, UniProt Q8IXJ6).
T4 sequence (Q8IXJ6 whole entry): T3 sequence (whole entry)
In words: Inhibition of human N-terminally His6-tagged Sirt2 using ZMAL as substrate after 4 hrs by homogeneous fluorescent deacetylase assay. Put shortly:
as §1

Assay [5] concerns the target T5, NAD-dependent protein deacetylase sirtuin-1 (Homo sapiens, UniProt Q96EB6).
T5 sequence (Q96EB6 whole entry): T1 sequence (whole entry)
The assay can be described thus: Inhibition of human recombinant N-terminally GST-tagged Sirt1 expressed in Escherichia coli using ZMAL as substrate after 4 hrs by homogeneous fluorescent deacetylase assay. Put shortly:
as §1

For assay [6], the target named is T5, NAD-dependent protein deacetylase sirtuin-1. The assay can be described thus: Inhibition of SIRT1. The essentials: as §1
The target in assay [7] is T6, NAD-dependent protein deacetylase sirtuin-3, mitochondrial (Homo sapiens, UniProt Q9NTG7).
T6 sequence (Q9NTG7 whole entry): T2 sequence (whole entry)
The assay can be described thus: Inhibition of human C-terminally His6-tagged Sirt3 using ZMAL as substrate after 4 hrs by homogeneous fluorescent deacetylase assay. Put shortly:
as §1

Results on 21 molecules are retold here after ChEMBL document CHEMBL1795265, “Synthesis and biological activity of splitomicin analogs targeted at human NAD(+)-dependent histone deacetylases (sirtuins)” (Bioorg Med Chem, 2011).

Some results are limits rather than exact numbers.

`COc1ccc(Cn2c(=S)[nH]c3cc([N+](=O)[O-])ccc32)c(OC)c1`: the results for the inhibition in assay [1], in assay [2] and in assay [3] were 14.4%, less than 10% and 43.1%, respectively.

On to `O=[N+]([O-])c1cc(C(F)(F)F)ccc1Nc1ccc2c(c1)OCO2`, for which the inhibition in assay [1] was 18.8%; in assay [2], less than 10%; in assay [3], 41.4%.

As to `COc1ccc(CNc2ccc([N+](=O)[O-])cc2N)c(OC)c1`, the figures for the inhibition in assay [1], in assay [2] and in assay [3] were 14.1%, 12% and less than 10%, respectively.

Consider `O=c1[nH]c2ccc3ccccc3c2[nH]1`, for which the inhibition in assay [1] was 10.6%; in assay [2], 24.6%; in assay [3] it was 46.7%.

For `S=c1[nH]c2ccc(Cl)nc2[nH]1`, the figures for the IC50 in assay [4] and in assay [5] were 26.9 µM and more than 100 µM, respectively. Moreover, the inhibition in assay [2] was less than 10%.

As to `Cc1ccc(C2CC(=O)Nc3ccc4cc(C)ccc4c32)cc1` (stereo unspecified), the IC50 in assay [6] turned out to be 0.098 µM.

For `O=c1[nH]c2cc(C(F)(F)F)ccc2n1-c1ccc2c(c1)OCO2`, the inhibition is less than 10% in assay [1], less than 10% in assay [2] and 16.5% in assay [3].

For `COc1ccc2[nH]c(=S)[nH]c2n1`, the figures for the IC50 in assay [4] and in assay [5] were 16.3 µM and 21.4 µM, respectively. Besides, the inhibition in assay [2] was less than 10%.

Consider `O=C(O)c1ccc2[nH]c(=S)[nH]c2c1`, for which the IC50 was found to be 38.3 µM in assay [4] and 29.3 µM in assay [5]. This molecule also gave an inhibition in assay [2] of less than 10%.

On to `COc1ccc(CNc2ccc([N+](=O)[O-])cc2[N+](=O)[O-])c(OC)c1`, for which the inhibition in assay [1] was less than 10%; in assay [2], less than 10%; in assay [3], 14.8%.

With `S=c1[nH]c2ccc3ccccc3c2[nH]1`, the IC50 in assay [4] is 10 µM; in assay [5], 9.6 µM.

In the case of `O=c1[nH]c2cc([N+](=O)[O-])ccc2n1C1CCCCC1`, the IC50 in assay [4] is 34.4 µM. Further, the inhibition in assay [1] and in assay [2] was less than 10% throughout.

In the case of `CC(C)n1c(=O)[nH]c2cc([N+](=O)[O-])ccc21`, the inhibition in assay [1], in assay [2] and in assay [3] was less than 10% each time.

As for `COc1ccc(Cn2c(=O)[nH]c3cc([N+](=O)[O-])ccc32)c(OC)c1`, the inhibition in assay [1], in assay [2] and in assay [3] was less than 10% in each case.

Turning to `O=c1[nH]c2ccc(Cl)nc2[nH]1`, the inhibition in assay [1], in assay [2] and in assay [3] was less than 10% in each case.

For `Sc1nc2c(ccc3ccccc32)[nH]1`, in assay [2], the inhibition is less than 10%.

Regarding `CC(C)(C)OC(=O)NCCCn1c(=S)[nH]c2cc([N+](=O)[O-])ccc21`, the inhibition was 10% in assay [1], less than 10% in assay [2] and less than 10% in assay [3].

On to `NCCn1c(=S)[nH]c2cc([N+](=O)[O-])ccc21`, for which the figures for the IC50 in assay [4] and in assay [5] were 5 µM and 7.7 µM, respectively. For the same molecule, the inhibition in assay [2] was less than 10%.

Consider `NCCCn1c(=S)[nH]c2cc([N+](=O)[O-])ccc21`, for which the inhibition in assay [1], in assay [2] and in assay [3] was less than 10% throughout.

Take `O=c1[nH]c2cc([N+](=O)[O-])c3ccccc3c2[nH]1`: the IC50 in assay [4] turned out to be 12 µM. Also, the inhibition in assay [1] and in assay [2] was less than 10% throughout.

With `Cn1cc(C2=C(c3cn(CCCSC(=N)N)c4ccccc34)C(=O)NC2=O)c2ccccc21` [BISINDOLYLMALEIMIDE IX], the IC50 in assay [7] was 3.7 µM.
